In ChEMBL document CHEMBL4513216, “Probing the Open Global Health Chemical Diversity Library for Multistage-Active Starting Points for Next-Generation Antimalarials” (ACS Infect Dis, 2020) one finds cytotoxicity data, which are given here for 72 compounds.

A short description of the series: Toxicity liver stage against HepG2, at 10uM. More on the design: test concentration 10 uM, cell line HepG2-A16-CD81EGFP. The format is cell-based. Particulars: human, HepG2-A16-CD81EGFP cells; read-out: INHIBITION
The method, boiled down: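 Uninfected HepG2-A16-CD81EGFP cells, 3 × 10^3 per well, 1536-well, plated on prespotted compound at 10 μM final, parasite-free screening media added to match infected plates; puromycin 10 μM positive, DMSO 0.5% negative; run in parallel with 48 h PbLuc assay at 37 °C, 5% CO2; viability by CellTiter-Glo luminescence, normalized to controls.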
For `COc1ccc(N(Cc2ccco2)C(=O)COC(C)C)cc1F`, the cytotoxicity at 10 µM was -1.63%.

`Cc1nc2c(c(N3CCCOCC3)n1)CCN(c1nccs1)CC2`: the cytotoxicity at 10 µM was 3.08%.

`O=C(c1ccc[nH]1)N1CCCC(c2cc(C(F)(F)F)[nH]n2)C1` (configuration not stated): the cytotoxicity at 10 µM was determined as 2.04%.

For the compound `COc1cccc2c1OCC(C(=O)N1CCN(C3CCCC3)C(=O)C1)C2` (configuration not stated), the cytotoxicity at 10 µM is -4.9%.

Turning to `Cc1ccc(S(=O)(=O)N2Cc3c(CN(C)C)nn(C)c3C2)cc1`, the cytotoxicity at 10 µM turned out to be 2.32%.

Turning to `COCCN(Cc1ccccc1C)c1nc(C)nc2oc(C)nc12`, the cytotoxicity at 10 µM was -51.8%.

On to `CCN(CC)C(CNCc1ccc(O)cc1)c1ccco1` (configuration not stated), for which the cytotoxicity at 10 µM worked out at 1.29%.

With `CCCN(Cc1ccccn1)Cc1ccccc1OC`, the cytotoxicity at 10 µM was -43.3%.

Consider `CC1(C)CC(N2CCN(C3CCCC3)C(CCO)C2)CC(C)(C)C1` (configuration not stated), for which the cytotoxicity at 10 µM was -7.19%.

`COc1ccc(CN2CCC3(CC(Nc4ccncn4)C3)C2)c(OC)c1` (configuration not stated): the cytotoxicity at 10 µM stood at 2.43%.

Take `CC(Cn1cccn1)NC(=O)NCCc1ccc(Cl)s1` (configuration not stated): the cytotoxicity at 10 µM was -3.56%.

Regarding `CCc1cnc2c(c1Nc1ccc(C)c(F)c1)c(=O)n(C)c(=O)n2C`, the cytotoxicity at 10 µM is -2.5%.

With `c1coc(CN2C[C@@H]3CN(Cc4ccoc4)CCO[C@@H]3C2)c1`, the cytotoxicity at 10 µM is -3.87%.

For `CSc1ccccc1C(=O)N(C)Cc1nncn1C(C)C`, the cytotoxicity at 10 µM was determined as 3.92%.

Consider `CC(C)c1nccn1Cc1cc(C(=O)NCC(C)n2ccnc2)n[nH]1` (configuration not stated), for which the cytotoxicity at 10 µM is -0.419%.

For the compound `O=C([C@@H]1CCO[C@@H]2CCN(CC3CC3)C[C@H]21)N1CCCC1`, the cytotoxicity at 10 µM is -103%.

Turning to `CCN(CC)S(=O)(=O)N(Cc1cccc(C)c1)Cc1ccccn1`, the cytotoxicity at 10 µM was -4.88%.

With `CC(=O)Nc1ncc(S(=O)(=O)Nc2ccccc2)s1`, the cytotoxicity at 10 µM is 6.72%.

For `CCN(CC)C(=O)[C@@H]1C[C@H](n2cc(-c3ccccn3)nn2)CN1`, the cytotoxicity at 10 µM was -20.6%.

In the case of `CCn1ncc2c1CCCC2NCc1cc(OC)cc(OC)c1` (configuration not stated), the cytotoxicity at 10 µM is 3.24%.

Turning to `CC(C)c1nc(CN2CCCN(Cc3nnc(C4CC4)o3)CC2)no1`, the cytotoxicity at 10 µM was -0.794%.

In the case of `COc1ccc(Oc2ccc(CNC(=O)C(C)n3cncn3)cn2)cc1` (configuration not stated), the cytotoxicity at 10 µM was found to be 5.42%.

With `NC(=O)c1c(-c2ccc(Cl)cc2Cl)csc1NC(=O)CCC(=O)O`, the cytotoxicity at 10 µM came to 8.32%.

Consider `Cc1cnc(C(=O)N2CCOCC2c2ccccc2)cn1` (configuration not stated), for which the cytotoxicity at 10 µM was -8.31%.

For `Cc1cccc2c1NC1(CCCC1)NC2=O`, the cytotoxicity at 10 µM was -48.5%.

Take `COc1c(C2CCCN2Cc2cc(C)no2)c(C)nn1C` (configuration not stated): the cytotoxicity at 10 µM is -7.25%.

Consider `c1cnc2c(c1)cc([C@H]1CCCO1)n2CCN1CCCCC1`, for which the cytotoxicity at 10 µM was 4.99%.

As to `O=S(=O)(C1CC1)N1CC[C@H]2OCC[C@@]2(COc2ncccc2F)C1`, the cytotoxicity at 10 µM is -150%.

On to `c1ccc(-c2nn3c(CN4CCOCC4)nnc3s2)nc1`, for which the cytotoxicity at 10 µM turned out to be 9.9%.

For the compound `CN(C)C(=O)CN1CCC(c2cncc(-c3cccc(Cl)c3)n2)CC1`, the cytotoxicity at 10 µM is -33.3%.

Regarding `COc1cccc2ccc(CN3CCN(c4cccnc4)CC3)nc12`, the cytotoxicity at 10 µM was -8.66%.

With `Cc1ccsc1CN(CCN(C)C)C(=O)C1=NNC(=O)CC1`, the cytotoxicity at 10 µM is -13.4%.

Turning to `O=C(c1cc(=O)n(-c2ccccc2)[nH]1)N1CCOC(C(F)(F)F)C1` (configuration not stated), the cytotoxicity at 10 µM stood at 3.32%.

Take `Clc1ccc(-c2cnc(CNC3CCc4ncnn4C3)o2)cc1` (configuration not stated): the cytotoxicity at 10 µM was -4.36%.

Consider `NC(=O)C1CN(c2ccc3c(Cl)ccnc3c2F)CCO1` (configuration not stated), for which the cytotoxicity at 10 µM turned out to be 3.06%.

As for `COCCN1CCN(CCCS(=O)(=O)c2ccccc2)CC1C` (configuration not stated), the cytotoxicity at 10 µM is -9.31%.

On to `Cc1nnc(CN2CCN(CC(O)c3cccc(F)c3)CC2)n1C` (configuration not stated), for which the cytotoxicity at 10 µM is -1.92%.

As for `Cc1nn(C)cc1CN(C)C(=O)c1ccccn1`, the cytotoxicity at 10 µM was 4.12%.

`Cc1ncsc1CN1CC[C@H]2OCC[C@@]2(C(=O)NCC2CC2)C1`: the cytotoxicity at 10 µM is 2.4%.

With `O=C(CCCn1cnnn1)N1CCC(c2ccncc2)CC1`, the cytotoxicity at 10 µM was -4.8%.

Consider `O=C(c1cnccn1)N1CC(S(=O)(=O)c2ccc(Cl)cc2)C1`, for which the cytotoxicity at 10 µM was -2.3%.

For the compound `Cn1c(=O)c2cc(C(=O)NCCc3ccccc3)ccc2n(C)c1=O`, the cytotoxicity at 10 µM was -13.8%.

Regarding `CCN1CCN(C(=O)c2[nH]c3ccccc3c2Cl)[C@H]2CS(=O)(=O)C[C@H]21`, the cytotoxicity at 10 µM is -5.41%.

Take `CC1CCc2nc(NS(=O)(=O)c3cnn(C)c3)sc2C1` (configuration not stated): the cytotoxicity at 10 µM is -0.842%.

On to `COc1ccc2c(c1)CCCN(C(C)C(=O)NC(N)=O)C2` (configuration not stated), for which the cytotoxicity at 10 µM was determined as 8.66%.

With `CCc1cnc(NCCCOC2CCCC2)nc1`, the cytotoxicity at 10 µM is -0.0184%.

For the compound `CCOc1ncccc1CNC(=O)Nc1ccc(CC)cc1`, the cytotoxicity at 10 µM is -23.7%.

Turning to `Cc1ccccc1OCCCC(=O)NCc1ccnc(O)c1`, the cytotoxicity at 10 µM came out at 5.65%.

Regarding `CN(CCCc1cc(-c2cccc(F)c2)n[nH]1)C(=O)Cn1cncn1`, the cytotoxicity at 10 µM was -129%.

Consider `O=C(NC1CC1)N1CCc2ccc(=O)n(CC3CC3)c2CC1`, for which the cytotoxicity at 10 µM was -4.63%.

Take `c1cnn(CCNCc2csc(-c3ccsc3)n2)c1`: the cytotoxicity at 10 µM is 1.97%.

`O=S(=O)(c1ccc(-c2nc3c([nH]2)CCNC3)cc1)N1CCCC1`: the cytotoxicity at 10 µM was -2.09%.

As to `CCS(=O)(=O)N1CCn2cc(CN(C)Cc3ccco3)nc2C1`, the cytotoxicity at 10 µM was -74.4%.

For the compound `CCN1CCN(C(=O)NCc2cccc(-c3cnn(C)c3)c2)CC1`, the cytotoxicity at 10 µM was -10%.

On to `CCC1(CO)CCCN(c2ncccc2C#N)C1` (configuration not stated), for which the cytotoxicity at 10 µM was -9.06%.

Turning to `CN1CC[C@H](c2ccccc2)[C@@H]2[C@H]1CCCCN2C(=O)c1cnccn1`, the cytotoxicity at 10 µM is -2.5%.

Take `CC(c1nc(C2CC2)no1)N1CCN(Cc2cccc(C#N)c2)CC1` (configuration not stated): the cytotoxicity at 10 µM was determined as 3.92%.

On to `CSCc1noc(CNC(=O)C2CCN(C(=O)C3CCC3)CC2)n1`, for which the cytotoxicity at 10 µM worked out at 6.35%.

On to `Cc1ccc(C)c(S(=O)(=O)CCN2CCCC2Cn2cncn2)c1` (configuration not stated), for which the cytotoxicity at 10 µM was -8.5%.

Regarding `COC(=O)c1ccc(-c2ccc(/C=C3\C(=O)NC(=N)N3C)o2)cc1`, the cytotoxicity at 10 µM was -66.3%.

Regarding `COCC1COCCC12CCN(C(=O)Cc1ccc(F)cc1)CC2` (configuration not stated), the cytotoxicity at 10 µM stood at 1.68%.

Consider `O=C(c1cnc(-c2ccccn2)s1)N1CCCC1Cn1cccn1` (configuration not stated), for which the cytotoxicity at 10 µM is -5%.

Consider `CC(C)(N)C(=O)N1CCCC(C(=O)c2ccc(C(C)(C)C)cc2)C1` (configuration not stated), for which the cytotoxicity at 10 µM is -1.1%.

Turning to `c1cnc(N2CCC3(CCN(Cc4cccnc4)CC3)CC2)nc1`, the cytotoxicity at 10 µM was -88.4%.

For the compound `Cc1cc2ccccc2n1CCC(=O)N1CCC2(CC1)CNC(=O)C2`, the cytotoxicity at 10 µM was determined as 0.105%.

For `COC(C)(C)c1noc(C2(C#N)CCCC2)n1`, the cytotoxicity at 10 µM is -5.11%.

`COc1ncccc1NC(=O)N1CCOCC1C` (configuration not stated): the cytotoxicity at 10 µM is -4.86%.

In the case of `O=C(CC1CCCC1)N1CCCC1c1ccc(CN2CCOCC2)cn1` (configuration not stated), the cytotoxicity at 10 µM came out at 1.37%.

For the compound `O=C(NCC1CC(=O)N(CCc2ccccc2)C1)c1ccon1` (configuration not stated), the cytotoxicity at 10 µM was -5.22%.

With `OC(CN1CCOCC1)CN1CCc2c(ncn2C2CC2)C1` (configuration not stated), the cytotoxicity at 10 µM came to 2.45%.

Take `CC(C)(C)CC(=O)N1CSCC1C(=O)NC1=NCCS1` (configuration not stated): the cytotoxicity at 10 µM stood at 17.9%.

As for `Cc1ccc2c(c1)N(C(=O)c1nccnc1N)CC(C)O2` (configuration not stated), the cytotoxicity at 10 µM was -1.65%.
